# Laboratory results reported in PMC9394215 (Journal for Immunotherapy of Cancer, 2022).
# What was measured:
# [1] = biological target: T1, Membrane-bound CD73 (Homo sapiens, UniProt P21589); assay: Membrane-bound CD73 inhibition; format: biochemical
# T1 sequence (P21589 27-574): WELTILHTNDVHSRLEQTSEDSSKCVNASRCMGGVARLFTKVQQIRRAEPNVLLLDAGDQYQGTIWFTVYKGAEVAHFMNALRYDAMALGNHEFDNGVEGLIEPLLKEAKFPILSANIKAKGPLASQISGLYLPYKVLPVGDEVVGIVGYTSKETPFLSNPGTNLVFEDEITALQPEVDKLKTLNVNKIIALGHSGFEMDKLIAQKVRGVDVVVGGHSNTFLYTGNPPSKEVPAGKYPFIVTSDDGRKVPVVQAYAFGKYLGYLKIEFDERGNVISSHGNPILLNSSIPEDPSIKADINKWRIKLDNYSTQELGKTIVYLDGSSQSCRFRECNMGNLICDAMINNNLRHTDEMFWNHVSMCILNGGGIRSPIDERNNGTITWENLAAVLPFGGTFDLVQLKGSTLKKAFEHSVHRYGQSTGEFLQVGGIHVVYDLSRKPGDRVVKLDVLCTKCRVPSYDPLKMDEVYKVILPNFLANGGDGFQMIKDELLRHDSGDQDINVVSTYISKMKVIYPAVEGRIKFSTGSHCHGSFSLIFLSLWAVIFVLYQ
# [2] = biological target: T2, Soluble CD73 (Homo sapiens, UniProt P21589); assay: CD73 assay with [2,8-3H]AMP; format: biochemical
# T2 sequence (P21589 27-549 limits assumed): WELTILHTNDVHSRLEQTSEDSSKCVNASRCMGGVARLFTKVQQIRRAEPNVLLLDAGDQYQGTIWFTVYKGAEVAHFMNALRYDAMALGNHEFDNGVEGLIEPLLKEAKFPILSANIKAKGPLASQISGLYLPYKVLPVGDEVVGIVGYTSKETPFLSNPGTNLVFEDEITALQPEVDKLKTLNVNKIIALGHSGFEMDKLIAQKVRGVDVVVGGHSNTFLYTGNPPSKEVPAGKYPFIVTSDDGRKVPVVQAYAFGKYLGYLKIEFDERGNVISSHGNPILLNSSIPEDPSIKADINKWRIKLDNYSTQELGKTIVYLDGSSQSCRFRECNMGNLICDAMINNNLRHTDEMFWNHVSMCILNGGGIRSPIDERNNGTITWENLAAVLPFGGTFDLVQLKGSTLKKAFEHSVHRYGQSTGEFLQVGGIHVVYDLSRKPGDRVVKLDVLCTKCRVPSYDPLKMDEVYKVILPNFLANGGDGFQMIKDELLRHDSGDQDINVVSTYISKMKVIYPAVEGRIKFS
# In short: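 A dilution series of test compound was incubated with soluble human CD73 (0.09 µg/mL) and 5.0 µM [2,8-3H]AMP in 25 mM Tris, 140 mM NaCl, 25 mM NaH2PO4, pH 7.4. Incubation ran 25 min at 37°C with shaking. Cold LaCl3/sodium acetate buffer (pH 4.0) precipitated phosphate and unconverted AMP over 30 min on ice. Samples were filtered through GF/B filters and the filtrate collected.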
# [3] = read-out: % inhibition at 50 µM
smiles,measurement,setting,value
"Cc1cc(Nc2ncc(Cl)c(Nc3ccccc3S(=O)(=O)C(C)C)n2)c(OC(C)C)cc1C1CCNCC1 [ceritinib, Ceritinib]",IC50,[1],> 50 µM
same,inhibition at 50 µM,[1]; [3],30%
same,IC50,[2],> 50 µM
same,inhibition at 50 µM,[2]; [3],33%
